In ChEMBL document CHEMBL5143736, “Discovery and Optimization of a Synthetic Class of Nectin-4-Targeted CD137 Agonists for Immuno-oncology” (J Med Chem, 2022):
The source made the active and inactive calls. No cut-off for these calls is given here.

How the values were obtained:
[1] = target: T1, Tumor necrosis factor receptor superfamily member 9 (Homo sapiens, UniProt Q07011); test: Agonist activity at human CD137 expressed in human HT-1376 cells measured after 6 hrs by […] microplate reader assay; format: cell-based; conditions: filed as agonist
[2] = test system: PBMC; test: […] activity in human PBMC stimulated with anti-CD3-mediated CD137 expression in cocultured with […] cell line assessed as increase in secretion of IL2 incubated for 48 hrs by Luminex assay; format: functional, cell-based; conditions: DDE = dose-dependent effect
In short: (§1)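 Healthy-donor PBMCs were thawed into R10 medium and cocultured with HT1376 cells at 10:1 effector:target (1×10^5 PBMC:1×10^4 tumor cells per well). Soluble anti-CD3 OKT3 (100 ng/mL) was added on day 0, then compound, 37 °C, 5% CO2. Supernatant IFNγ and IL-2 taken at 24 and 48 h, measured by Luminex. Four-parameter fit, n = 3, repeated in multiple donors.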

[3] = target: T1, Tumor necrosis factor receptor superfamily member 9; test: Agonist activity at human CD137 expressed in human NCI-H292 cells measured after 6 hrs by […] microplate reader assay; format: cell-based; conditions: filed as agonist
[4] = test system: PBMC; test: […] activity in human PBMC stimulated with anti-CD3-mediated CD137 expression in cocultured with […] cell line assessed as increase in secretion of IFN gamma incubated for 48 hrs by Luminex assay; format: functional, cell-based; conditions: DDE = dose-dependent effect; in short: as §1
[5] = target: T1, Tumor necrosis factor receptor superfamily member 9; test: Agonist activity at recombinant human CD137 expressed in Jurkat T cells co-expressing response element driven luciferase reporter gene co-cultured with Nectin-4 expressing mouse MC38 cells assessed as luminescence measured after 6 hrs by luciferase reporter gene based co-culture assay; format: cell-based; conditions: filed as agonist, DDE = dose-dependent effect
In short: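 Jurkat cells carrying human CD137 and a CD137 response-element luciferase reporter, cocultured for 6 h at 37 °C, 5% CO2 with 10,000 MC38 cells engineered to express mouse Nectin-4 (parental MC38 as negative line). Bio-Glo luminescence read-out, as fold induction over no-test-article wells. Mean of n = 2.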

[6] = target: T2, Nectin-4 (Homo sapiens, UniProt Q96NY8); test: Binding affinity to human Nectin-4 assessed as dissociation constant using 1:1 Nectin-4/CD137 by surface plasmon resonance analysis
T2 sequence (Q96NY8 whole entry): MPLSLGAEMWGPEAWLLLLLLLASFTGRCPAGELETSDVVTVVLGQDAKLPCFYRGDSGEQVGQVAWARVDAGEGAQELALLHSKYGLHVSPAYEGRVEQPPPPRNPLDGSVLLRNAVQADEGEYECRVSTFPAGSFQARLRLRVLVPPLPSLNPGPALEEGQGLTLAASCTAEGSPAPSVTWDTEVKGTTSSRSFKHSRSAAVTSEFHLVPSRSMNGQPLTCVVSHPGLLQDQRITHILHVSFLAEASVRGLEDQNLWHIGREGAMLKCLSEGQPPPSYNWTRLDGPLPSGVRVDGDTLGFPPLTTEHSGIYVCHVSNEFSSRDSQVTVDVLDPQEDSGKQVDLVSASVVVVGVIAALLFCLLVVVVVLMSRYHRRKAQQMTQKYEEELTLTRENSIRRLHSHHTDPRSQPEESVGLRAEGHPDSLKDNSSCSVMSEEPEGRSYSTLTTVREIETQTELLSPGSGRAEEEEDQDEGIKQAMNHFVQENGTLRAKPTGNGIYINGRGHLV
In short: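 SPR kinetics against human Nectin-4 (residues 32–349, baculovirus/Sf21-expressed, FLAG-tagged), 25 °C. Top 100 nM with 6 further twofold dilutions, 50 μL/min, 60 s association, 400–1200 s dissociation, DMSO-corrected. At least four concentrations used to obtain kon, koff and KD.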

[7] = target: T1, Tumor necrosis factor receptor superfamily member 9; test: Binding affinity to human recombinant CD137 by surface plasmon resonance analysis
In short: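 Biacore T200 SPR, human CD137, 25 °C. Peptide series in PBS/0.05% Tween 20 with 0.5% DMSO: top 500 nM (threefold) or 10 μM (twofold), 6 further dilutions. Flow 90 μL/min, 60 s association, 100–600 s dissociation, glycine pH 2 regeneration. DMSO-corrected and double-referenced; kinetic fit gives ka, kd, KD.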

T1 sequence (Q07011 whole entry): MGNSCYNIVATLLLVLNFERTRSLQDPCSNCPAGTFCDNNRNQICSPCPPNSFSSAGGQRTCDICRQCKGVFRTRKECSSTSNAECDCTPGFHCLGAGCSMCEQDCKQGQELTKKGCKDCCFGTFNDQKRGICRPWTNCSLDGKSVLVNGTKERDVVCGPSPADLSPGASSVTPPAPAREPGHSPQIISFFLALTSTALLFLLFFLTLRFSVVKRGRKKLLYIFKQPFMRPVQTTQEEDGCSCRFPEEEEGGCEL

With `CCCC[C@@H]1NC(=O)[C@H](Cc2ccc(O)cc2)NC(=O)[C@@H]2CCCN2C(=O)[C@H](CC(=O)O)NC(=O)[C@H](C)NC(=O)[C@H](Cc2ccccc2)NC(=O)[C@@H]2CSCCC(=O)N3CN(CN(C3)C(=O)CCSC[C@@H](C(=O)N[C@@H](CNC(=O)CCOCCOCCOCCOCCOCCOCCOCCOCCOCCOCCOCCOCCn3cc(CCC(=O)NCCC(=O)N(C)CC(=O)N(C)CC(=O)N(C)CC(=O)N(C)CC(=O)N(C)CC(=O)N(C)CC(=O)N(C)CC(=O)N(C)CC(=O)N(C)CC(=O)N(C)CC(=O)N[C@H]4CSCCC(=O)N5CN6CN(C5)C(=O)CCSC[C@H](NC(=O)[C@@H](CC(=O)O)NC(=O)[C@H](Cc5cccc7ccccc57)NC(=O)[C@@H]5CCCN5C4=O)C(=O)N[C@@H](CCSC)C(=O)N[C@@H](CCCCNC(=N)N)C(=O)N[C@@H](CC(=O)O)C(=O)N[C@@H](Cc4c[nH]c5ccccc45)C(=O)N[C@@H](CO)C(=O)N[C@@H]([C@@H](C)O)C(=O)N4CCC[C@H]4C(=O)N4C[C@H](O)C[C@H]4C(=O)N[C@@H](Cc4c[nH]c5ccccc45)C(=O)N[C@H](C(N)=O)CSCCC6=O)nn3)C(N)=O)NC1=O)C(=O)CCSC[C@H](NC(=O)[C@H](C)NC(C)=O)C(=O)NC([C@@H](C)CC)C(=O)N[C@@H](CCC(=O)O)C(=O)N[C@@H](CCC(=O)O)C(=O)NCC(=O)N[C@@H](CCC(N)=O)C(=O)N[C@@H](Cc1ccc(O)cc1)C(=O)N2` (some centres not stated) the Activity [1] was “Active”, the Activity [2] was “Dde” and the Activity [3] was “Active”. The Activity [4] was “Dde”, the Activity [5] was “Dde” and the Kd [6] was 2.8 nM. It also gave a Kd [7] of 108 nM.
